Measured values taken from ChEMBL document CHEMBL4371052, “Diarylcarbonates are a new class of deubiquitinating enzyme inhibitor” (Bioorg Med Chem Lett, 2019).
Activity calls are given as the source filed them. The rule behind the calls is not given here.

Columns and labels:
[1] = Inhibition of deubiquitinase in HEK293T cells expressing N-terminal HA-tagged ubiquitin assessed as stabilization of HMW-Ub proteins after 2 hrs by Western blot analysis; type: cell-based, Homo sapiens
Homo sapiens [2] = species on record: Homo sapiens; experiment: Inhibition of deubiquitinase in HEK293T cells expressing N-terminal HA-tagged ubiquitin assessed as stabilization of HMW-Ub proteins at 30 uM after 2 hrs by Western blot analysis; type: cell-based
How it was run: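 Lysate of HEK 293T cells expressing HA-ubiquitin, incubated with inhibitor or DMSO vehicle at 37 °C for up to 2 h. Reactions quenched with reducing Laemmli buffer. Remaining high-molecular-weight ubiquitinated proteins assessed by SDS-PAGE and anti-HA immunoblot, relative to DMSO control at time 0. Duplicate runs.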

[3] = molecular target: Ubiquitin carboxyl-terminal hydrolase 9X (Homo sapiens) (UniProt Q93008); experiment: Inhibition of USP9x in human K562 cells assessed as decrease in Bcr-Abl expression at 50 uM measured after 2 hrs by Western blot analysis; type: cell-based
Ubiquitin carboxyl-terminal hydrolase 9X (Homo sapiens), sequence (Q93008 whole entry, the tested form may be a part): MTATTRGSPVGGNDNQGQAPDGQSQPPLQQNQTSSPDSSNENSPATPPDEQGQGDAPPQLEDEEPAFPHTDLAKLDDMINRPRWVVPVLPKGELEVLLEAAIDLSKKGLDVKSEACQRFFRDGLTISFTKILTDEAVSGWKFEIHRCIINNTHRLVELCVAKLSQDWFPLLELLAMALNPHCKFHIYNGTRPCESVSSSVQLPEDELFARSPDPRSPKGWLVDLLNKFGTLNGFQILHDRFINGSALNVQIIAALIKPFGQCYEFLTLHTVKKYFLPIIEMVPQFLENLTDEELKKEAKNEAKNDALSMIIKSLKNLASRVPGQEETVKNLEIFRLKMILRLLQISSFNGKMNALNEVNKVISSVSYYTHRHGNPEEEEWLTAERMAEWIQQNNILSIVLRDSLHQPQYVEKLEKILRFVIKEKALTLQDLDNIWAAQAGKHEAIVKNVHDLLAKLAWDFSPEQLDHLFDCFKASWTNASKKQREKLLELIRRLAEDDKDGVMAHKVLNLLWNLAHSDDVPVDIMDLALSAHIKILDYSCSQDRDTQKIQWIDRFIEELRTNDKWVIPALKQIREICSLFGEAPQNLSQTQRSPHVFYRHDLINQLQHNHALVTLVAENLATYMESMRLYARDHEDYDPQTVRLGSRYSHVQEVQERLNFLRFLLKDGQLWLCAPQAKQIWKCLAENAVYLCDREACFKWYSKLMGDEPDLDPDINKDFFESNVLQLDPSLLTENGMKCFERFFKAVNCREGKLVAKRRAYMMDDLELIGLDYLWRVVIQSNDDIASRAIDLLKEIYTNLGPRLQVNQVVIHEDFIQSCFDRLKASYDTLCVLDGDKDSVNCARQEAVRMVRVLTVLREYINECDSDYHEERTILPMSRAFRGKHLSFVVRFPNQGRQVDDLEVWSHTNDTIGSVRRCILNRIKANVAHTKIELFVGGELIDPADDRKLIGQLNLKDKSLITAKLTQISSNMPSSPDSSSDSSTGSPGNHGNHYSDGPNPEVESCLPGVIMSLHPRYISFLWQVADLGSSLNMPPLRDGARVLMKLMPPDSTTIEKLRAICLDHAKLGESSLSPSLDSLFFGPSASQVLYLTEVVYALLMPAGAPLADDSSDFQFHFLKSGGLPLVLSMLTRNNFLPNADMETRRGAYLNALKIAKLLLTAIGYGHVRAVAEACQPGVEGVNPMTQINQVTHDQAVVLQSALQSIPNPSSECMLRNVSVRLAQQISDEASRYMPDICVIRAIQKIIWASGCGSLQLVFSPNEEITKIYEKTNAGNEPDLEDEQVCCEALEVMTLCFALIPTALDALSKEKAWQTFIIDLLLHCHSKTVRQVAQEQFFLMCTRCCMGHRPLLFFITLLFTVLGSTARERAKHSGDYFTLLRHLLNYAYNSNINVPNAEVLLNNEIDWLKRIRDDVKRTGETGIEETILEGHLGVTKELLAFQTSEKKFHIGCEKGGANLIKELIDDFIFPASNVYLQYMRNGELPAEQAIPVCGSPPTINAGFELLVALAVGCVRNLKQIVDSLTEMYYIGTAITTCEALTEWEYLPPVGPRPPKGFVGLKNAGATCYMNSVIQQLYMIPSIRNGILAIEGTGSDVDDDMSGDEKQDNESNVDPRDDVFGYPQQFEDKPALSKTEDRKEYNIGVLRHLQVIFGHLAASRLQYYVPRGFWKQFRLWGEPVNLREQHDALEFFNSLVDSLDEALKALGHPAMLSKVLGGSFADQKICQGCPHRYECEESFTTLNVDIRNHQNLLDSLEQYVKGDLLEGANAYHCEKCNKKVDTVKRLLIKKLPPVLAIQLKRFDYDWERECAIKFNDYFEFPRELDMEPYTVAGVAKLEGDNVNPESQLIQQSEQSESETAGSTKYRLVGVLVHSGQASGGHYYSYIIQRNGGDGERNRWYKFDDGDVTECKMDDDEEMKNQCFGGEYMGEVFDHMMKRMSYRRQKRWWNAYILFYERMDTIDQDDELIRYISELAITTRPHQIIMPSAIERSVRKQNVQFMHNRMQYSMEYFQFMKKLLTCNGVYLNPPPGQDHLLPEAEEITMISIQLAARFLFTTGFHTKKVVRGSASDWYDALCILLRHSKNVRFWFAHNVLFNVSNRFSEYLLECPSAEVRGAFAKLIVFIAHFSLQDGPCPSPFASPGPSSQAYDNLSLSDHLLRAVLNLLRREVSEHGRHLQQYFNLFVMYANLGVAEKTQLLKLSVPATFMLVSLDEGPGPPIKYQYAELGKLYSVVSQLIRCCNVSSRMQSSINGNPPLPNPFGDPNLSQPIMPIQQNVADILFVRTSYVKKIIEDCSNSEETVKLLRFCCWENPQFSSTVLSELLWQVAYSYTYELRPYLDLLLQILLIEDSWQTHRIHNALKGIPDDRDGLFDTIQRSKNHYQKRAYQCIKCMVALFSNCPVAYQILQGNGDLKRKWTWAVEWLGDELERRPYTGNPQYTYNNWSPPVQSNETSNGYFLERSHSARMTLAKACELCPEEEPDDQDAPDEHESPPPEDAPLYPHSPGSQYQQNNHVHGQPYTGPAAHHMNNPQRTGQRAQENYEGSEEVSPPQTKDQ
How it was run: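 K562 cells treated with 50 μM compound for 2 h. Lysates were sonicated in SDS, and Bcr-Abl was immunoblotted with anti-Abl antibody.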

[4] = molecular target: 26S proteasome (Homo sapiens) (UniProt Q99460+P49721+P20618+P28074+P28062+P28065+P28072+O00487+P25786+P25787+P25788+P25789+P28066+P60900+O14818+Q8TAA3+P40306+A5LHX3+P49720+P28070+Q99436+Q16186+P35998+P62191+P43686+P62333+P17980+P62195+Q13200+O43242+O00232+O00231+Q15008+P51665+Q9UNM6+P55036+P48556+P60896); experiment: Inhibition of 26S proteasome in HEK293T cells expressing GFP-fused Ub G76V mutant assessed as increase in GFP fluorescence; type: cell-based
How it was run: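 HEK 293T cells expressing G76V Ub-GFP, a fusion uncleavable by DUBs that reports ubiquitin-proteasome flux, treated with compound. GFP fluorescence was the read-out, with bortezomib as proteasome-inhibitor reference.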

Ficin (Ficus carica) = experiment: Inhibition of fig ficin at 100 uM using Z-Arg-AMC as substrate preincubated for 30 mins followed by substrate addition by fluorescence assay
[5] = molecular target: Ubiquitin carboxyl-terminal hydrolase 7 (Homo sapiens) (UniProt Q93009); experiment: Inhibition of recombinant His6-tagged USP7 catalytic domain (unknown origin) assessed as association constant using Ub-AMC as substrate by fluorescence assay
Ubiquitin carboxyl-terminal hydrolase 7 (Homo sapiens), sequence (Q93009 whole entry, looked up, the tested form may be a part): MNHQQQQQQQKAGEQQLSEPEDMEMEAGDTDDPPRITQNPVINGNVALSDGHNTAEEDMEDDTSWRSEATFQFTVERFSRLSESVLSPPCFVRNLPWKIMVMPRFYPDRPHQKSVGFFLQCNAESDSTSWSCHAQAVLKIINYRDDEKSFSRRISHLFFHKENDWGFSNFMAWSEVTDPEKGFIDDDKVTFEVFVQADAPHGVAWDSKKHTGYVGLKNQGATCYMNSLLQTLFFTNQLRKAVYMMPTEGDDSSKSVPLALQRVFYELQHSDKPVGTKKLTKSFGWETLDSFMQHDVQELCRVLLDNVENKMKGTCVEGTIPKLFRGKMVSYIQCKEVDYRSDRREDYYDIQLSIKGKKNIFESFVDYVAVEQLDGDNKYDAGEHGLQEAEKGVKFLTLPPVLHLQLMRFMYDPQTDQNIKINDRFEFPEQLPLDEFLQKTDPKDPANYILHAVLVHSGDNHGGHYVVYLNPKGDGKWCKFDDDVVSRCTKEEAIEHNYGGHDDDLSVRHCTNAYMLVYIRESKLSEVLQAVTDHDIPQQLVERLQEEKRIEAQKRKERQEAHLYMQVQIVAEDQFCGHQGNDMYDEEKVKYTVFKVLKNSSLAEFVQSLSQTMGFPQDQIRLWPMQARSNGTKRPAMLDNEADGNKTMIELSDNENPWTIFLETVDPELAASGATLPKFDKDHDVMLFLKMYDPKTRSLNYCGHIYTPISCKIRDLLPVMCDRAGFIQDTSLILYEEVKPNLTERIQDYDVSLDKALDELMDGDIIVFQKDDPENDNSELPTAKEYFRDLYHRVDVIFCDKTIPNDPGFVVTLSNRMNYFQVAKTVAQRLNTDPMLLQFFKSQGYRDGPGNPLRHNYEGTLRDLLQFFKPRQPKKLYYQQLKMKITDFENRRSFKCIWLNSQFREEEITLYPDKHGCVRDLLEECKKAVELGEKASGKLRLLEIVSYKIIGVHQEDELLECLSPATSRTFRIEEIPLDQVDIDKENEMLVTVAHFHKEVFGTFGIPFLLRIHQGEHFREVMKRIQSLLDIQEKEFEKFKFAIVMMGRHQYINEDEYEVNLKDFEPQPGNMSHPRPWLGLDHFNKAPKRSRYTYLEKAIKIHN

K562 = experiment: Inhibition of deubiquitinase in human K562 cells assessed as accumulation of K48-linked HMW-Ub protein at 50 uM measured after 2 hrs by Western blot analysis; type: cell-based
How it was run: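 K562 cells exposed to compound at 50 μM for 2 h; K48-linked ubiquitin accumulation read by immunoblotting.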

[6] = Inhibition of deubiquitinase in HEK293T cells assessed as stabilization of K48-linked HMW-Ub protein by Western blot analysis; type: cell-based, Homo sapiens
Papain (Carica papaya) = molecular target: T1, Papain (Carica papaya) (UniProt P00784); experiment: Inhibition of papaya papain at 100 uM using Z-Arg-AMC as substrate preincubated for 30 mins followed by substrate addition by fluorescence assay
T1 sequence (whole entry): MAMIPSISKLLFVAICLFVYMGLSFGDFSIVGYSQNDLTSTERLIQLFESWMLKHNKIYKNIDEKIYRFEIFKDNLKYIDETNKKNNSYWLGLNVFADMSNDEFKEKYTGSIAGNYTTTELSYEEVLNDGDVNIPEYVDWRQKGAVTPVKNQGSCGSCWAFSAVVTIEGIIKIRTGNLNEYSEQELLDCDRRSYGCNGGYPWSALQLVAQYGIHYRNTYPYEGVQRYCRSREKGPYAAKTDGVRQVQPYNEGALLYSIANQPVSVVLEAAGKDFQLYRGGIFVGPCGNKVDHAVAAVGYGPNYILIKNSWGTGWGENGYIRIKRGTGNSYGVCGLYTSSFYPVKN
How it was run: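 Enzyme (papain or ficin) preincubated 30 min with inhibitor at 100 μM, then Z-Arg-AMC substrate added at 300 μM; AMC release followed.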

[7] = molecular target: Ubiquitin carboxyl-terminal hydrolase 9X (Homo sapiens) (UniProt Q93008); experiment: Inhibition of recombinant His6-tagged USP9x catalytic domain (unknown origin) assessed as association constant using Ub-AMC as substrate by fluorescence assay
Homo sapiens [8] = species on record: Homo sapiens; experiment: Inhibition of deubiquitinase in HEK293T cells expressing N-terminal HA-tagged ubiquitin assessed as stabilization of HMW-Ub proteins at 1 uM after 2 hrs by Western blot analysis; type: cell-based
[9] = molecular target: Ubiquitin carboxyl-terminal hydrolase 9X (Homo sapiens) (UniProt Q93008); experiment: Inhibition of recombinant human N-terminal His6-tagged USP9x assessed as association constant using Cy5-UbVME as substrate preincubated for 15 mins followed by substrate addition and measured after 7 mins by fluorescence assay
MCF7 = experiment: Cytotoxicity against human MCF7 cells assessed as decrease in cell viability treated every 24 hrs measured after 72 hrs by alamar blue assay; type: functional, cell-based
How it was run: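 MCF7 or B16/F10 cells dosed with compound every 24 h. Viable cells were quantified with Alamar Blue after 72 h.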

Homo sapiens [10] = species on record: Homo sapiens; experiment: Inhibition of deubiquitinase in HEK293T cells expressing N-terminal HA-tagged ubiquitin assessed as stabilization of HMW-Ub proteins by measuring half life at 500 uM after 2 hrs by Western blot analysis; type: cell-based
[11] = Inhibition of deubiquitinase in COS1 cells expressing N-terminal HA-tagged ubiquitin assessed as stabilization of HMW-Ub proteins by Western blot analysis; type: cell-based, Chlorocebus aethiops
How it was run: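 HMW-Ub decomposition followed in lysates of Cos-1 cells expressing HA-Ub; EC50 from inhibition of HMW-Ub loss; mean ± s.e.m. of at least 3 independent experiments.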

Homo sapiens [12] = species on record: Homo sapiens; experiment: Inhibition of deubiquitinase in HEK293T cells expressing N-terminal HA-tagged ubiquitin assessed as stabilization of HMW-Ub proteins at 100 uM after 2 hrs by Western blot analysis; type: cell-based
[13] = molecular target: Sentrin-specific protease 6 (Homo sapiens) (UniProt Q9GZR1); experiment: Inhibition of recombinant His6-tagged SENP6 catalytic domain (628 to 1112 residues) (unknown origin) at 1 to 25 uM using SUMO2-modified RanGap1 as substrate preincubated for 30 mins followed by substrate addition and measured after 10 mins by Western blot analysis
Sentrin-specific protease 6 (Homo sapiens), sequence (Q9GZR1 whole entry, the tested form may be a part): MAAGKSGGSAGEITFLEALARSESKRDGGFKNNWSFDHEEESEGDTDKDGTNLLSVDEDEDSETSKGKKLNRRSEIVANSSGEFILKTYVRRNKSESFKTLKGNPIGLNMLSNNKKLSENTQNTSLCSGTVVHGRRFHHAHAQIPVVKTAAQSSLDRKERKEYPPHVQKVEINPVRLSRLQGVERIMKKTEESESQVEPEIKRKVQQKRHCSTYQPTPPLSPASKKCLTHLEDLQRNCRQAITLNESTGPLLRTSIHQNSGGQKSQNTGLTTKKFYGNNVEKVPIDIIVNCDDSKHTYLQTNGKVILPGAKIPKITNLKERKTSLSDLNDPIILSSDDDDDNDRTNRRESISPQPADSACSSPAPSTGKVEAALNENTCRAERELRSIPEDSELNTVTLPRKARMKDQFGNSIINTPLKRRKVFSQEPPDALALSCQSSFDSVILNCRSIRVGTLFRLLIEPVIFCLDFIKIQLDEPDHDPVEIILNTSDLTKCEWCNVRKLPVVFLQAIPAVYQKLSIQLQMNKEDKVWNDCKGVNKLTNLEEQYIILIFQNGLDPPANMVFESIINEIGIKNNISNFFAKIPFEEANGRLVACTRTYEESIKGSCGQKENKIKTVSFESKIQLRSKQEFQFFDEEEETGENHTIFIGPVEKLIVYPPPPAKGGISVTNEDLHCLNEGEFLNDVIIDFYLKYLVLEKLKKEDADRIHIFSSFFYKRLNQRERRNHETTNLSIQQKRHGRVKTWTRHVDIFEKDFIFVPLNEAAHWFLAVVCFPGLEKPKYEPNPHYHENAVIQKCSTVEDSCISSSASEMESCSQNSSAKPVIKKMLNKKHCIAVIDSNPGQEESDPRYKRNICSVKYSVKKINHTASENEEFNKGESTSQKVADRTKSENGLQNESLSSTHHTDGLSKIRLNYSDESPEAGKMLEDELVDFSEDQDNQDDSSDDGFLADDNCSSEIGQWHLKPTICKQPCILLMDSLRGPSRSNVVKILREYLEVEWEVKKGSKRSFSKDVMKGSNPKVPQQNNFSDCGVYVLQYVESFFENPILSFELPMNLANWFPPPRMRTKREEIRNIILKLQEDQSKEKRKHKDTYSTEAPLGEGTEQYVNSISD
How it was run: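 His6-SENP6 catalytic domain (aa 628-1112, 200 nM) treated with inhibitor 30 min at room temperature; SUMOylated His6-RanGap1 (aa 418-588, 3 μM) then added for 10 min at 37 °C; quenched in Laemmli buffer, SDS-PAGE, anti-His6 immunoblot.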

Homo sapiens [14] = species on record: Homo sapiens; experiment: Inhibition of deubiquitinase in HEK293T cells expressing N-terminal HA-tagged ubiquitin assessed as stabilization of HMW-Ub proteins by measuring half life at 250 uM after 2 hrs by Western blot analysis; type: cell-based
Homo sapiens [15] = species on record: Homo sapiens; experiment: Inhibition of deubiquitinase in HEK293T cells expressing N-terminal HA-tagged ubiquitin assessed as stabilization of HMW-Ub proteins at 25 uM after 2 hrs by Western blot analysis; type: cell-based

Structure (SMILES): COc1ccc(OC(=O)Oc2ccc(CN)cc2)cc1
- EC50 [1]: 260 µM

Structure (SMILES): Cc1cc(C(=O)CN2CCCC2)c(C)n1-c1ccc(F)cc1
- inhibition (Homo sapiens [2]): Active

Structure (SMILES): NCc1ccc(OC(=O)Oc2cccc3ccccc23)cc1
- EC50 [1]: 40 µM
- inhibition [3]: Active
- inhibition [4]: inactive
- inhibition (Ficin (Ficus carica)): inactive
- K [5]: inactive
- inhibition (K562): Active
- EC50 [6]: < 50 µM
- inhibition (Papain (Carica papaya)): inactive
- K [7]: 17 M⁻¹ s⁻¹

Structure (SMILES): CC(C)C[C@H](NC(=O)[C@H](Cc1ccccc1)NC(=O)c1cnccn1)B(O)O
- inhibition (Homo sapiens [8]): inactive

Structure (SMILES): CCC[C@H](NC(=O)/C(C#N)=C/c1cccc(Br)n1)c1ccccc1
- K [5]: 66 M⁻¹ s⁻¹
- K [7]: 50 M⁻¹ s⁻¹

Structure (SMILES): CC(C)COC(=O)Oc1ccc(CN)cc1
- EC50 [1]: > 500 µM

Structure (SMILES): COc1ccc(OC(=O)Oc2cccc(OC)c2)cc1
- EC50 [1]: > 150 µM

Structure (SMILES): CC(C)CNCc1ccc(OC(=O)Oc2ccc3ccccc3c2)cc1
- EC50 [1]: 70 µM

Structure (SMILES): S=C=NCCc1ccccc1
- K [9]: 150 M⁻¹ s⁻¹

Structure (SMILES): Oc1ccc2ccccc2c1
- Activity (MCF7): inactive

Structure (SMILES): NCc1ccc(OC(=O)Nc2ccccc2)cc1
- EC50 [1]: > 150 µM

Structure (SMILES): NCc1ccc(OC(=O)Oc2ccccc2)cc1
- EC50 [1]: 210 µM
- T1/2 (Homo sapiens [10]): > 0.5 h
- EC50 [11]: 250 µM

Structure (SMILES): O=C1/C(=C/c2ccc([N+](=O)[O-])cc2)CS(=O)(=O)C/C1=C\c1ccc([N+](=O)[O-])cc1
- inhibition (Homo sapiens [12]): Active

Structure (SMILES): O=C(Oc1ccccc1)Oc1ccccc1
- EC50 [1]: > 150 µM

Structure (SMILES): CC(C)(C)CNCc1ccc(OC(=O)Oc2ccc3ccccc3c2)cc1
- EC50 [1]: 30 µM
- K [5]: 21 M⁻¹ s⁻¹
- K [7]: inactive

Structure (SMILES): Cc1ccc(OC(=O)Oc2ccc(CN)cc2)cc1
- EC50 [1]: 250 µM

Structure (SMILES): N#CSc1cc(SC#N)c(N)nc1N
- K [7]: 90 M⁻¹ s⁻¹

Structure (SMILES): O=C(Oc1ccccc1)Oc1ccc(CNCc2ccc(Cl)cc2)cc1
- EC50 [1]: 300 µM

Structure (SMILES): Cc1ccc(OC(=O)Oc2cccc(C)c2)cc1
- EC50 [1]: > 150 µM

Structure (SMILES): NCc1ccc(NC(=O)Oc2ccccc2)cc1
- EC50 [1]: > 150 µM

Structure (SMILES): NCc1ccc(OC(=O)Cc2ccccc2)cc1
- EC50 [1]: > 150 µM

Structure (SMILES): NCc1ccc(OC(=O)Oc2ccc(Br)cc2)cc1
- EC50 [1]: 30 µM
- inhibition [3]: Active
- inhibition [13]: inactive
- inhibition [4]: inactive
- inhibition (Ficin (Ficus carica)): inactive
- K [5]: 8 M⁻¹ s⁻¹
- inhibition (K562): Active
- EC50 [6]: < 50 µM
- inhibition (Papain (Carica papaya)): inactive
- K [7]: 6 M⁻¹ s⁻¹
- EC50 [11]: 40 µM

Structure (SMILES): NCc1ccc(O)cc1
- Activity (MCF7): inactive

Structure (SMILES): C=CC(=O)N1C/C(=C\c2ccc([N+](=O)[O-])cc2)C(=O)/C(=C/c2ccc([N+](=O)[O-])cc2)C1
- K [7]: 140 M⁻¹ s⁻¹

Structure (SMILES): CC(C)(C)OC(=O)NCc1ccc(OC(=O)Oc2ccc(Cl)cc2)cc1
- EC50 [1]: > 150 µM

Structure (SMILES): NCc1ccc(OC(=O)Oc2ccc(Cl)cc2)cc1
- EC50 [1]: 30 µM
- inhibition [3]: Active
- inhibition [13]: inactive
- inhibition [4]: inactive
- inhibition (Ficin (Ficus carica)): inactive
- K [5]: 13 M⁻¹ s⁻¹
- inhibition (K562): Active
- EC50 [6]: < 50 µM
- T1/2 (Homo sapiens [14]): > 6 h
- inhibition (Papain (Carica papaya)): inactive
- K [7]: 18 M⁻¹ s⁻¹
- EC50 [11]: 50 µM

Structure (SMILES): CC(C)(C)OC(=O)NCc1ccc(OC(=O)Oc2ccc3ccccc3c2)cc1
- EC50 [1]: > 150 µM

Structure (SMILES): NCc1ccc(OC(=O)Oc2ccc(F)cc2)cc1
- EC50 [1]: 300 µM

Structure (SMILES): CC(C)(C)OC(=O)NCc1ccc(OC(=O)Oc2ccccc2)cc1
- EC50 [1]: > 150 µM

Structure (SMILES): NCc1ccc(CC(=O)Oc2ccccc2)cc1
- EC50 [1]: > 150 µM

Structure (SMILES): NCc1ccc(OC(=O)Oc2ccccc2Cl)cc1
- EC50 [1]: 60 µM

Structure (SMILES): Cc1ccc(/C=C2\CNC/C(=C\c3ccc(C)cc3)C2=O)cc1
- inhibition (Homo sapiens [15]): Active
